TRPML3 ag: agonists of human TRPML3 channel; HEK293 TRPML3-YFP, Fluo-8 calcium fluorescence; 100% = the carbachol control signal; 220,000 compounds, 0.29% hits; activation, % at 3 µM; AID 1448; Q8TDD5;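 active = activation above its plate's cutoff, the mean activation of the plate's test wells plus 3 SD, cut at about 12% in these data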
Target sequence (Q8TDD5 whole entry, looked up): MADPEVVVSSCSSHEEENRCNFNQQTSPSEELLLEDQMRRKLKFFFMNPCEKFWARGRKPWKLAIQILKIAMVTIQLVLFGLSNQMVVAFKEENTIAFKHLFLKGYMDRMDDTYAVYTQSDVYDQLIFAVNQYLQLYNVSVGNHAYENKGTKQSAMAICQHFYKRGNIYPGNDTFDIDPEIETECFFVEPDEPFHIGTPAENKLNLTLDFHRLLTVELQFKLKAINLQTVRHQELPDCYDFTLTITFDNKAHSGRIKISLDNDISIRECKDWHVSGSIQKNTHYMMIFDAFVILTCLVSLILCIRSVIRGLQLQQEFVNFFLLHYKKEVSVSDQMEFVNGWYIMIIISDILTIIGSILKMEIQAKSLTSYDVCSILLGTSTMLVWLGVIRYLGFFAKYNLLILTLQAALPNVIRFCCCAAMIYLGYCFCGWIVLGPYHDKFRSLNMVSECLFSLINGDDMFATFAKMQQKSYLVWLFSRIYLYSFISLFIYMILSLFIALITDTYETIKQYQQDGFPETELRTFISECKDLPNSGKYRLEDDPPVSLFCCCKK
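Test system: HEK293 cells stably carrying human TRPML3-YFP; Doses: single dose, 3 µM final nominal compound, 0.3% DMSO final; Schedule: dye loading 1 h 37 °C then 30 min ambient, 125 s read; Technique: Fluo-8 calcium fluorescence; Benchmarks: high control carbachol 87 µM, low control DMSO.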
IMP-1 inh: inhibitors of Pseudomonas aeruginosa IMP-1 metallo-beta-lactamase; 290,000 compounds, 0.45% hits; AID 1556; inhibition, % at 5.6 µM; purified IMP-1, nitrocefin hydrolysis, epi-absorbance fluorescence;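 active = inhibition above the mean plus 3 SD of all compounds in the same screening run, cut at about 4.5% in these data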
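Test system: recombinant IMP-1 enzyme, purified / Medium: HEPES buffer pH 7.1 with ZnSO4 and Brij 35 / Doses: single dose, 5.6 µM / Times: 25 °C, 15 min preincubation, 25 min reaction / Detection: Epi-absorbance via hydrolysed-nitrocefin quenching of white-plate fluorescence, 480/530 nm, EDTA stop / Evaluation: percent inhibition from optical density relative to buffer-blank wells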
CRFR2-BP ag: agonists of human CRF-binding protein/CRF-R2 receptor complex. HEK293 CRF-R2/CRF-BP, calcium dye fluorescence (FLIPR); percent of saturating CRF peptide response. activation, % at 13.2 µM. 350,000 compounds, 0.46% hits. AID 588473;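 active = activation of at least 50%, plus an integration ratio under a set limit after plate pattern correction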
zfTRPN1 agonist: agonists of zebrafish TRPN1 channel; activation, % at 3 µM; 220,000 compounds, 0.18% hits; HEK293 zebrafish TRPN1-YFP, Fluo-8 calcium fluorescence; 100% = response to 87 µM carbachol; AID 1424;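 active = activation above its plate's cutoff, the mean activation of test wells on that plate plus 3 SD, cut at about 19% in these data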
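Material – zebrafish TRPN1-YFP in HEK293 cells · Doses – 3 µM single point · Schedule – dye 1 h 37 °C plus 30 min RT · Signal – Fluo-8 calcium fluorescence, excitation 470-495 nm, emission 515-575 nm · Read-out – % activation versus carbachol response · Control set – carbachol high, DMSO low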
VIM-2 inhibitor: inhibitors of Pseudomonas aeruginosa VIM-2 metallo-beta-lactamase | purified VIM-2, nitrocefin hydrolysis, epi-absorbance fluorescence | inhibition, % at 5.6 µM | 290,000 compounds, 0.89% hits | AID 1527;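 active = inhibition above the mean of all tested compounds plus 3 SD, cutoff set per screening run, cut at about 7.5% in these data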;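 also: red hydrolysis product quenches plate fluorescence so inhibitors raise well fluorescence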
CRFBP-R2 block: blocks CRF-induced signaling of the CRF-BP/CRF-R2 complex. AID 588475. HEK293 CRF-R2/CRF-BP, CRF-induced calcium fluorescence. 350,000 compounds, 0.59% hits. inhibition, % at 11.8 µM;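 active = inhibition of the ligand-induced calcium signal above about 50% at the single tested concentration, limit read from the data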
A number is an active result; . = inactive; / = no result shown. This is a sample that favours compounds with a hit; in the whole collection about 2.1% have one here.

SMILES	TRPML3 ag	IMP-1 inh	CRFR2-BP ag	zfTRPN1 agonist	VIM-2 inhibitor	CRFBP-R2 block
CC(C)C[C@@H](CNCC(=O)[C@H](CC(C)C)NC(=O)c1[nH]cnc1C(=O)N[C@H](CN)CC(C)C)NC(=O)c1nc[nH]c1C(=O)N[C@@H](CC(=O)O)C(=O)O	/	/	.	/	/	.
Cn1c(=O)c2c(SCC(=O)N3CCOCC3)nc(-c3ccccc3F)nc2n(C)c1=O	/	.	.	/	7.9	.
OCCCc1nc2n(n1)C(c1cccs1)C=C(c1ccccc1)N2 (centres undefined)	.	.	/	.	8.4	/
CCSC1=NSC2=NC(=O)/C(=C\c3coc4ccccc4c3=O)C(=N)N12	14.6	.	184.9	25.2	.	.
O=C(CSc1nc(=O)n(Cc2ccccn2)c2c1CCC2)Nc1ccc(F)cc1F	/	/	.	/	/	.
Cc1ccc(N2CCC3CC2c2cc(-c4ccc(C(F)(F)F)cc4)ccc23)cc1 (centres undefined)	/	/	.	/	/	.
Cc1cc2c(cc1S(=O)(=O)C(C)CC(=O)NCc1ccco1)OCC(=O)N2 (centres undefined)	/	.	.	/	.	.
C[C@@H]1CN([C@H](C)CO)C(=O)CCCn2nncc2CO[C@H]1CN(C)S(=O)(=O)c1ccc(Oc2ccccc2)cc1	/	/	.	/	/	.
Cc1ccc(S(=O)(=O)NC(=O)c2ccc(-c3ccc(C)c4ccccc34)o2)cc1	.	4.7	.	.	.	.
O=C(c1cccc([N+](=O)[O-])c1)c1ccc2[nH]c(=O)[nH]c2c1	/	29	.	/	.	.
CC(C)NC(=O)NC(=O)COc1c(F)c(F)cc(F)c1F	17	.	.	.	.	.
COc1ccccc1CCNC(=O)CSc1ccc(-c2cccs2)nn1	20.1	.	.	32.7	.	.
Cc1nc2ccc(NS(=O)(=O)c3ccc(C)c(C)c3)cc2s1	.	.	.	.	.	78
CN(/N=C/c1ccc(Cl)cc1Cl)c1ncc(Cl)cc1C(F)(F)F	.	.	.	.	.	63
CC1CC(C)CN(C2CCCCC2NS(=O)(=O)c2ccc(Cl)cc2)C1 (centres undefined)	/	.	55	/	.	.
CC(=O)c1ccc(S(=O)(=O)N2CCC3(CC2)CC(=O)c2ccccc2O3)cc1	/	/	.	/	/	.
CCOC(=O)c1cnc2c(cnn2C)c1NCCC#N	.	.	.	.	.	.
Cc1ccc(S(=O)(=O)Nc2cccc(C(=O)NCc3ccccn3)c2)cc1F	/	/	.	/	/	.
NC(=O)c1cc(-c2csc(NCCc3ccccc3)n2)ccc1O	/	5.0	.	/	.	.
CCCNC(=O)c1ccc(-c2nn(C)c(=O)c3ccccc23)cc1	/	.	.	/	.	.
CC1CCN(S(=O)(=O)c2nnc(NC(=O)c3cccc(Cl)c3)s2)CC1	/	.	.	/	.	60
COCCNC(=O)/C(C#N)=C/c1ccc(N2CCOCC2)o1	.	.	.	.	.	.
O=C(CSc1nnc(NC(=O)C2CC2)s1)NCc1ccco1	.	.	.	.	.	.
NC(=O)C1CCN(S(=O)(=O)c2cccc(C(=O)O)c2)CC1	.	32	.	.	.	.
Cc1ccccc1NC(=O)c1c(C)[nH]c(=S)c(C#N)c1-c1ccco1	.	17	.	.	.	.
SMILES	TRPML3 ag	IMP-1 inh	CRFR2-BP ag	zfTRPN1 agonist	VIM-2 inhibitor	CRFBP-R2 block
N#C/C(=C/c1ccc(N2CCOCC2)o1)C(=O)Nc1ccccc1	36	.	149	72	.	.
CCOCCCNC(=O)c1cc2c(=O)n(CC)c3ccccc3c2s1	/	.	.	/	7.9	.
CCN(CC)S(=O)(=O)c1ccc(NC(=O)C2CCCN(C(=O)c3ccc(Cl)cc3)C2)cc1 (centres undefined)	.	.	.	.	.	.
Cc1ccc2nc(SCC(=O)N3CCC(C)CC3)nc(=O)n2c1	/	/	.	/	/	.
Cn1c(=O)c([N+](=O)[O-])c(NCCCn2ccnc2)c2ccccc21	.	.	.	.	7.9	.
Cc1ccc(S(=O)(=O)N2CCOCC2)cc1NC(=O)Nc1ccc([N+](=O)[O-])cc1	/	/	.	/	/	.
C/C(=N\NC(=O)c1ccccc1NC(=O)c1ccc(Cl)cc1)c1ccncc1	.	.	.	.	.	72
CCNC(=O)C(=O)NCc1ccncc1	.	.	.	.	.	.
Cc1ccc([C@@H]2CC=C(C(=O)O)[C@H](c3ccc(C(C)(C)C)cc3)N2S(=O)(=O)c2ccc(C)cc2)cc1	/	/	.	/	/	.
CCOC(=O)C1CCCN(C2CC(=O)N(c3ccccc3)C2=O)C1 (centres undefined)	.	.	.	.	.	67
CC(C)C1OC2c3cccc4cccc(c34)C2N1c1ccccc1 (centres undefined)	.	4.6	.	.	.	.
COc1cc(C(=O)O/N=C2/C=C(C)C(=O)C=C2C)cc(OC)c1OC	.	.	.	.	.	.
CC(C)CNS(=O)(=O)c1ccc(CCC(=O)NCCC2=CCCCC2)cc1	.	.	.	.	.	.
Cc1ccccc1NC(=S)NCCSc1ccc(Cl)cc1	.	50	.	.	.	.
Cc1ccc(S(=O)(=O)N2CCOCC2)s1	/	.	.	/	.	.
N#Cc1cccc(Nc2c3c(nc4ccccc24)CCC3)c1	/	.	.	/	.	.
CC(C)=CCC/C(C)=C/Cc1c(O)ccc(C(=O)/C=C/c2ccc(O)cc2)c1O	.	.	.	.	.	.
Cc1nnc2c3ccccc3c(-c3ccc(O)cc3)nn12	.	.	.	.	10	.
COCCNC(=S)N1CCc2cc(OC)c(OC)cc2C1COc1cc(C)cc(C)c1 (centres undefined)	.	.	.	.	.	86
Cc1cc(Cl)ccc1OCCCC(=O)Nc1ccc(S(=O)(=O)Nc2ncccn2)cc1	/	.	.	/	.	.
O=C(NC(=S)NNC(=O)c1ccccc1O)c1ccccc1	/	.	.	/	.	.
CCN1CCN(CC(=O)Nc2c(OC)cccc2OC)CC1	/	5.5	.	/	.	.
Cc1ccc(CN2CC(=O)N3[C@H]4c5cc(C)ccc5OC[C@@H]4[C@H](c4ccccc4)[C@]3(C)C2=O)cc1	/	/	.	/	/	.
COC(=O)c1c(-c2cccs2)csc1NC(=O)c1cccnc1	.	.	.	.	11.1	.
O=C(NC(=S)NNC(=O)c1ccccc1O)c1ccc([N+](=O)[O-])cc1	/	.	50	/	.	.
COCCCn1c(C(=O)NCCN2CCOCC2)cc2c(=O)n3ccccc3nc21	/	.	.	/	.	.
CC(NCC(=O)Nc1ccccc1C(=O)NC1CC1)c1cccc(Cl)c1 (centres undefined)	/	/	.	/	/	66
C/[N+]([O-])=C\C1C(=O)CC(C)(C)CC1=O	.	.	.	.	.	53
